From ChEMBL document CHEMBL1949627, “Novel triacsin C analogs as potential antivirals against rotavirus infections” (Eur J Med Chem, 2012)
Active and inactive are the calls of the source. No cut-off for these calls is given here.

How the values were obtained:
[1] = Cytotoxicity against monkey MA104 cells after 24 hrs; format: cell-based, Macaca mulatta; conditions: rhesus monkey, read-out: TD50
How it was run: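 Confluent MA104 cells exposed to a range of compound concentrations for 24 hrs; cytotoxicity read with a non-radioactive cytotoxicity (CytoTox 96) kit; TD50 derived by the Litchfield–Wilcoxon method.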

Rotavirus [2] = experiment: Antiviral activity against Rotavirus SA11 in MA104 cells assessed as inhibition of viral replication after 24 hrs by immunofluorescent assay and Western blotting analysis; format: functional; conditions: SA11, MA104, 24 h, read-out: ED50 (the source's name)
How it was run: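 Confluent MA104 monolayers infected 1 hr, PBS-washed, then given MEM with compound or DMSO (0.1%) plus trypsin 1 μg/ml. VP6 tracked by IFA (methanol fixation, anti-VP6 mAb, FITC secondary) or Western blot (β-actin control). ED50 derived from TCID50 titers at 24 hr post infection, MOI 0.05, by Litchfield–Wilcoxon.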

MA104 = experiment: Inhibition of lipogenesis in monkey MA104 cells infected with Rotavirus SA11 assessed as inhibition of increase in lipid droplets at 1 uM after 10 hrs by NBD-cholesterol based fluorescence analysis; format: functional, cell-based; conditions: Macaca mulatta
How it was run: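 Confluent MA104 cells, mock- or SA11-infected at MOI 10, incubated with compound or 0.1% DMSO in medium with NBD-cholesterol 1 μg/ml and trypsin 1 μg/ml. Fixed at 10 hr post infection in 4% formaldehyde for 10 min, PBS-washed twice; lipid-droplet fluorescence viewed by fluorescence microscopy.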

Rotavirus [3] = experiment: Antiviral activity against Rotavirus Wa in MA104 cells assessed as inhibition of viral replication after 24 hrs by immunofluorescent assay and Western blotting analysis; format: functional, organism-based
Huh-7 = experiment: Inhibition of lipogenesis in human HuH7 cells assessed as inhibition of increase in lipid droplets at 1 uM after 72 hrs by NBD-cholesterol based fluorescence analysis; format: functional, cell-based
How it was run: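 Confluent uninfected Huh-7 cells, in which lipid droplets form spontaneously, treated with compound or 0.1% DMSO for 72 hrs. Medium then replaced with NBD-cholesterol (1 μg/ml) for a further 12 hrs. Cells fixed in 4% formaldehyde for 10 min, PBS-washed, and lipid-droplet fluorescence examined by fluorescence microscopy.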

Rotavirus [4] = experiment: Virucidal activity against Rotavirus SA11 in MA104 cells assessed as reduction in viral titer at 100 uM pretreated for 2 hrs prior infection measured after 12 hrs postinfection by immunofluorescent assay; format: functional, organism-based
Rotavirus [5] = experiment: Virucidal activity against Rotavirus SA11 in MA104 cells assessed as reduction in viral titer at 100 uM pretreated for 2 hrs prior infection measured after 12 hrs postinfection by Western blotting analysis; format: functional, organism-based
[6] = Therapeutic index, ratio of TD50 for monkey MA104 cells to ED50 for Rotavirus SA11; format: cell-based; conditions: read-out: Ratio TD50/ED50
How it was run: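 TD50: confluent MA104 cells exposed to graded compound concentrations for 24 hrs, cytotoxicity read with CytoTox 96 non-radioactive kit, Litchfield–Wilcoxon fit. ED50: SA11-infected MA104 (MOI 0.05) treated with compound plus trypsin 1 μg/ml, TCID50 titers at 24 hr, Litchfield–Wilcoxon. Index is TD50 divided by ED50.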

Row | SMILES | CC50 at 24 h [1] | EC50 (Rotavirus [2]) | inhibition (MA104) | inhibition (Rotavirus [3]) | inhibition (Huh-7) | inhibition (Rotavirus [4]) | inhibition (Rotavirus [5]) | selectivity ratio [6]
1 | C=C(C)[C@@H]1CC[C@]2(C(=O)O)CC[C@]3(C)[C@H](CC[C@@H]4[C@@]5(C)CC[C@H](O)C(C)(C)[C@@H]5CC[C@]43C)[C@@H]12 [BETULINIC ACID] | 27.8 µM | 22.5 µM |  |  |  |  |  | 
2 | CCC/C=C/C/C=C/C=C/C=N/N1CCCS1(=O)=O | 86.4 µM | 2.2 µM | Active | Active | Dose-dependent effect |  |  | 
3 | CCCCCCCCCCC(C)(C)C(=O)Nc1c(OC)cc(OC)cc1OC [CL-976] | 8.5 µM | 4.3 µM |  |  |  |  |  | 
4 | O=C(Nc1ccccc1)Nc1ccc(-c2ccc(C(=O)[C@@H]3CCC[C@H]3C(=O)O)cc2)cc1 | 85.4 µM | 23.2 µM |  |  |  |  |  | 
5 | C=C1C(=O)O[C@H](CCCCCCCC)[C@H]1C(=O)O | 28.5 µM | 21.2 µM |  |  |  |  |  | 
6 | CCC/C=C/C/C=C/C=C/C=N/NS(=O)(=O)C(C)C | 90.2 µM | 9.8 µM |  | Active |  |  |  | 
7 | Cc1c(C)c2c(c(C)c1O)CCC(C)(COc1ccc(CC3SC(=O)NC3=O)cc1)O2 (stereo unspecified) [TROGLITAZONE] | 18.5 µM | 5.8 µM |  |  |  |  |  | 
8 | CCC/C=C/C/C=C/C=C/C=N/NS(=O)(=O)CCl | 74 µM | 8.7 µM |  | Active |  |  |  | 
9 | CCC/C=C/C/C=C/C=C/C=C/C#N | 78.8 µM | 21.3 µM |  | Active |  |  |  | 
10 | CCC/C=C/C/C=C/C=C/C=N/NS(=O)(=O)CCCCl | 86.3 µM | 11.5 µM |  | Active |  |  |  | 
11 | C/C=C/C/C=C/CCC(=O)[C@H]1O[C@H]1C(N)=O [CERULENIN] | 56.7 µM | 28.5 µM |  |  |  |  |  | 
12 | CCCCCCCCCCCCCCCCNc1ccc(C(=O)O)cc1 [CETABEN] | 75.5 µM | 11.3 µM |  |  |  |  |  | 
13 | CCC/C=C/C/C=C/C=C/CNc1ccc(C(=O)O)cc1 | 28.5 µM | 0.1 µM | Active | Active | Dose-dependent effect | inactive | inactive | 285
14 | CCC/C=C/C/C=C/C=C/C=N/NN=O [TRIACSIN C] | 49.6 µM | 0.2 µM | Active |  | Dose-dependent effect | inactive | inactive | 248
